# ChEMBL document CHEMBL4265871, “Novel alkylated azoles as potent antifungals” (Eur J Med Chem, 2017)
# The source made the active and inactive calls. No cut-off for these calls is given here.
# Key:
# Candida albicans [1] = assay: Antifungal activity against ITC and FLC-resistant Candida albicans ATCC MYA-90819 incubated for 48 hrs by modified CLSI M27-A3 protocol based method; format: functional; details: ATCC MYA-90819, 48 h
# Candida albicans [2] = assay: Antifungal activity against ITC and FLC-resistant Candida albicans ATCC 1237 incubated for 48 hrs by modified CLSI M27-A3 protocol based method; format: functional; details: ATCC 1237, 48 h
# Outline: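 Because these Candida strains show trailing growth, MIC-2 was read, meaning 50% growth inhibition. Caspofungin and voriconazole were tested here; other controls came from earlier work.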
# Nakaseomyces glabratus = assay: Antifungal activity against Candida glabrata ATCC 2001 incubated for 48 hrs by modified CLSI M27-A3 protocol based method; format: functional; details: ATCC 2001, 48 h
# Pichia kudriavzevii = assay: Antifungal activity against Candida krusei ATCC 6258 incubated for 48 hrs by modified CLSI M27-A3 protocol based method; format: functional; details: ATCC 6258, 48 h, read-out: MIC100
# Outline: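 For C. albicans ATCC 10231, C. krusei ATCC 6258 and C. parapsilosis ATCC 22019, MIC-0 was read, meaning complete growth inhibition. For azole controls, MIC-2 (50% growth inhibition) was reported instead. Caspofungin and voriconazole were tested here; other controls came from earlier work.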
# Aspergillus terreus = assay: Antifungal activity against Aspergillus terreus ATCC MYA-3633 incubated for 48 hrs by CLSI M38-A2 protocol based method; format: functional; details: ATCC MYA-3633, 48 h, read-out: MIC100
# Candida albicans [3] = assay: Induction of membrane permeabilization in Candida albicans ATCC 10231 at 1 to 4 times MIC incubated for 1 hr by propidium iodide staining based fluorescence microscopy; format: functional, organism-based
# Outline: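 C. albicans ATCC 10231 treated at 1× and 4× MIC and stained with propidium iodide, a membrane-impermeant dye, to detect membrane damage. Untreated cells, FLC (7.8 µg/mL) and KANB (C14) (7.8 µg/mL) serve as comparators.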
# [4] = Hemolytic activity in mouse erythrocytes assessed as hemolysis level at 1.95 ug/ml incubated for 1 hr at 37 degC; format: ADME, cell-based, Erythrocyte; details: read-out: Activity
# Outline: (§1)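 Mouse erythrocytes incubated 1 h at 37 °C with test agents over 1.95 to 125 µg/mL. Percent lysis is read for each concentration.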
# [5] = Hemolytic activity in mouse erythrocytes assessed as hemolysis level at 3.9 ug/ml incubated for 1 hr at 37 degC; format: ADME, cell-based, Erythrocyte; details: read-out: Activity; outline: as §1
# [6] = Hemolytic activity in mouse erythrocytes assessed as hemolysis level at 7.8 ug/ml incubated for 1 hr at 37 degC; format: ADME, cell-based, Erythrocyte; details: read-out: Activity; outline: as §1
# [7] = Selectivity index, ratio of EC50 for toxicity in human A549 cells to MIC50 for antifungal activity against Candida albicans ATCC 64124; format: cell-based; details: read-out: Selectivity Index
# Outline: (§2)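 Selectivity index is the EC50 against the mammalian line (A549 or BEAS-2B) divided by the MIC against the given fungal strain.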
# [8] = Selectivity index, ratio of EC50 for toxicity in human BEAS2B cells to MIC50 for antifungal activity against ITC and FLC-susceptible Candida albicans ATCC MYA-2876; format: cell-based; details: BEAS-2B cells, read-out: Selectivity Index
# Outline: (§3)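 Ratio of the compound's EC50 against BEAS-2B cells to its MIC against the named C. albicans strain. […] For C. albicans strains other than ATCC 10231, trailing growth meant MIC-2 was taken, meaning 50% growth inhibition.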
# [9] = Selectivity index, ratio of EC50 for toxicity in human BEAS2B cells to MIC50 for antifungal activity against ITC and FLC-resistant Candida albicans ATCC MYA-90819; format: cell-based; details: BEAS-2B cells, read-out: Selectivity Index; outline: as §3
# [10] = Selectivity index, ratio of EC50 for toxicity in human BEAS2B cells to MIC50 for antifungal activity against ITC and FLC-susceptible Candida albicans ATCC MYA-2310; format: cell-based; details: BEAS-2B cells, read-out: Selectivity Index; outline: as §3
# [11] = Selectivity index, ratio of EC50 for toxicity in human BEAS2B cells to MIC50 for antifungal activity against ITC and FLC-resistant Candida albicans ATCC 1237; format: cell-based; details: BEAS-2B cells, read-out: Selectivity Index; outline: as §2
# [12] = Selectivity index, ratio of EC50 for toxicity in human A549 cells to MIC50 for antifungal activity against Candida glabrata ATCC 2001; format: cell-based; details: read-out: Selectivity Index; outline: as §2
# [13] = Selectivity index, ratio of […] for toxicity in human BEAS2B cells to MIC50 for antifungal activity against Aspergillus nidulans ATCC 38163; format: cell-based; details: BEAS-2B cells, read-out: Selectivity Index
SMILES,MIC50 (Candida albicans [1]) [µM],MIC50 (Candida albicans [2]) [µM],MIC50 (Nakaseomyces glabratus) [µM],MIC (Pichia kudriavzevii) [µM],MIC (Aspergillus terreus) [µM],Activity (Candida albicans [3]),"hemolysis at 1 h, 1.95 ug/ml [4] [%]","hemolysis at 1 h, 3.9 ug/ml [5] [%]","hemolysis at 1 h, 7.8 ug/ml [6] [%]",selectivity ratio [7],selectivity ratio [8],selectivity ratio [9],selectivity ratio [10],selectivity ratio [11],selectivity ratio [12],selectivity ratio [13]
CCCCCC(O)(Cn1cncn1)c1ccc(F)cc1F (stereo unspecified),13.2,26.4,26.4,0.81,> 106,inactive,0,0,0,4,4,8,4,4,4,32
CCCCCCCCC(O)(Cn1cncn1)c1ccc(F)cc1F (stereo unspecified),5.8,5.8,5.8,0.71,23.1,inactive,0,0,46.8,3,7,7,7,7,6,27
CCCCCC(O)(Cn1cncn1)c1ccccc1F (stereo unspecified),1.7,3.5,3.5,0.22,14.1,,0,0,0,1,32,65,32,32,38,65
CCCCCCC(O)(Cn1cncn1)c1ccccc1Cl (stereo unspecified),6.3,3.2,3.2,0.39,1.6,,0,0,0,1,32,16,16,32,32,522
CCCCCCC(O)(Cn1cncn1)c1ccc(F)cc1 (stereo unspecified),3.3,107,26.8,3.3,53.5,,0,0,5.2,1,4,32,4,1,4,16
CCCCCCC(O)(Cn1cncn1)c1ccccc1F (stereo unspecified),0.82,3.3,3.3,0.21,13.4,,0,0,0,1,32,130,32,32,32,65
CCCCCCC(O)(Cn1cncn1)c1ccc(Cl)cc1 (stereo unspecified),12.7,12.7,> 102,6.3,50.7,,0,0,0,1,4,8,1,8,1,8
CCCCCC(O)(Cn1cncn1)c1ccc(F)cc1 (stereo unspecified),3.5,7,28.1,3.5,113,,,,,1,4,34,8,17,4,8
CCCCCC(O)(Cn1cncn1)c1ccccc1Cl (stereo unspecified),1.6,3.3,3.3,3.3,53.1,,0,0,0,1,32,65,32,32,32,32
CCCCCC(O)(Cn1cncn1)c1ccc(Cl)cc1 (stereo unspecified),6.6,13.3,13.3,0.41,> 106,,,,,4,2,16,2,8,8,4
CCCCC(O)(Cn1cncn1)c1ccc(F)cc1F (stereo unspecified),55.5,55.5,112,0.21,55.5,,0,0,0,2,5,2,1,2,1,19
